pEC50: −log10 of the molar value. Active and inactive are the calls of the source. The calls are words filed in the database; no cut-off is given here.
Columns and labels:
[1] = Cytotoxicity against BHK cells infected with West Nile virus replicon assessed as cell viability after 3 days by CellTiter 96 aqueous one solution cell proliferation assay; format: cell-based, Mesocricetus auratus; details: hamster, 72 h
Method in brief: (§1)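 WNV replicon BHK cells, about 3 × 10^3/well, plated without antibiotic selection; next day compound in DMSO (10 μM final for screening, or eight serial dilutions), 3 days at 37°C, 5% CO2. Tetrazolium reagent, absorbance 450 nm, triplicate means versus DMSO wells; CC50 = 50% reduction in proliferation; CC50s mean ± SD of two experiments, top dose 200 μM.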

[2] = system: Dengue virus; assay: Antiviral activity against Dengue virus infected in BHK pD2-hRucPac-2ATG cells assessed as inhibition of viral replication after 3 days by luciferase reporter gene assay; format: functional, organism-based; details: 72 h
Method in brief: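 BHK DENV subgenomic replicon line carrying Renilla luciferase, kept on 3 μg/mL puromycin; 1.5 × 10^3 cells/well plated without selection, compounds in DMSO added next day to triplicate wells, at 10 μM final for screening or eight serial dilutions. Live-cell Renilla substrate after 3 days, luminescence versus DMSO wells; EC50 = 50% luciferase reduction; MPA 1 μM control.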

[3] = Cytotoxicity against BHK cells infected with Dengue virus replicon assessed as cell viability after 3 days by CellTiter 96 aqueous one solution cell proliferation assay; format: cell-based, Mesocricetus auratus; details: hamster, 72 h
Method in brief: as §1, with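 “DENV” for “WNV”, “1.5” for “about 3”, “Tetrazolium (MTS-type)” for “Tetrazolium”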

[4] = system: dengue virus type 2; assay: Antiviral activity against Dengue virus type 2 New Guinea C infected in African green monkey Vero cells assessed as reduction in viral titer at 10 uM after 2 days by Giemsa staining assay relative to control; format: functional; design: scale not given: the % may be the effect or the level left
Method in brief: (§2)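 Vero cells, 4 × 10^5/well, infected with DENV-2 New Guinea C at MOI 0.2 for 2 h at 37°C, washed, then compound added (10 μM; MPA 1.0 μM). Supernatant taken after 2 days, clarified, 10-fold dilutions plaqued on Vero under methylcellulose for 5 days, fixed, Giemsa-stained; titer as PFU/mL, percent reduction; 10 μM from two experiments, 1.0 μM from one.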

[5] = system: Human immunodeficiency virus 1; assay: Antiviral activity against HIV1; format: functional, organism-based
[6] = system: dengue virus type 3; assay: Displacement of [3H]-SAM from biotinylated Dengue virus 3 methyltransferase expressed in Escherichia coli at 20 uM preincubated for 20 mins followed by [3H]-SAM addition measured after 15 mins by scintillation counting analysis
Method in brief: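 Biotinylated refolded E. coli-expressed DENV3 MTase (580 nM) with SPA beads (1.5 mg/mL) and 20 μM competitor (compound, SAM or sinefungin) in Tris pH 7.5 buffer with NaCl, KCl, MgCl2, MnCl2, CHAPS, 20 min at 23°C; 3H-SAM (425 nM) added, 15 min at 23°C, centrifuged, scintillation proximity counting.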

[7] = target: Human immunodeficiency virus type 1 reverse transcriptase (Human immunodeficiency virus 1) (UniProt Q72547); assay: Inhibition of HIV1 reverse transcriptase
[8] = system: unidentified influenza virus; assay: Antiviral activity against Influenzae virus; format: functional, organism-based
[9] = system: Human betaherpesvirus 5; assay: Antiviral activity against Human cytomegalovirus; format: functional, organism-based
[10] = system: Hepatitis C virus; assay: Antiviral activity against HCV; format: functional, organism-based; details: Hepacivirus hominis
[11] = system: West Nile virus; assay: Antiviral activity against West Nile virus infected in BHK-WII RepRen1B cells assessed as inhibition of viral replication at 10 uM after 3 days by luciferase reporter gene assay relative to control; format: functional; details: 72 h
Method in brief: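 Compound (DMSO, 10 μM final) added next day in triplicate; lycorine 1 μM served as control inhibitor. Three days on, live-cell Renilla substrate (1:1000 in phenol-red-free DME, 10% FBS) replaced medium. Luminescence measured; triplicate means compared with DMSO-alone wells.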

[12] = Cytotoxicity against BHK cells infected with West Nile virus replicon assessed as cell viability at 10 uM after 3 days by CellTiter 96 aqueous one solution cell proliferation assay relative to control; format: cell-based, Mesocricetus auratus; details: hamster, bhk, 72 h, 10 µM; method in brief: as §1
[13] = system: Dengue virus; assay: Antiviral activity against Dengue virus infected in BHK pD2-hRucPac-2ATG cells assessed as inhibition of viral replication at 10 uM after 3 days by luciferase reporter gene assay relative to control; format: functional; details: 72 h
Method in brief: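 Renilla luciferase-bearing DENV subgenomic replicon BHK cells, kept on 3 μg/mL puromycin, seeded at 1.5 × 10^3/well without selection. Next day, 10 μM final compound in DMSO added to triplicate wells; MPA 1 μM as control inhibitor. After 3 days, medium swapped for live-cell Renilla substrate (1:1000, phenol-red-free DME, 10% FBS). Luminescence read; triplicate mean compared with DMSO-only wells.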

[14] = Cytotoxicity against BHK cells infected with Dengue virus replicon assessed as cell viability at 10 uM after 3 days by CellTiter 96 aqueous one solution cell proliferation assay relative to control; format: cell-based, Mesocricetus auratus; details: hamster, bhk, 72 h, 10 µM
Method in brief: as §1, with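 “DENV” for “WNV”, “1.5” for “about 3”, “Tetrazolium (MTS-type)” for “Tetrazolium”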

[15] = system: West Nile virus; assay: Antiviral activity against West Nile virus infected in BHK-WII RepRen1B cells assessed as inhibition of viral replication after 3 days by luciferase reporter gene assay; format: functional, organism-based; details: 72 h
[16] = system: dengue virus type 2; assay: Antiviral activity against Dengue virus type 2 New Guinea C infected in African green monkey Vero cells assessed as reduction in viral titer at 1 uM after 2 days by Giemsa staining assay relative to control; format: functional; design: scale not given: the % may be the effect or the level left; method in brief: as §2

In the case of `COc1ccc2cc(-c3cn([C@H]4C[C@H](n5cc(C)c(=O)[nH]c5=O)O[C@@H]4CO[Si](C)(C)C(C)(C)C)nn3)ccc2c1`, the CC50 [1] was > 200 µM, the pEC50 [2] was 5.08 and the CC50 [3] was 21 µM. The Activity [4] was 98%, the Activity [5] was “inactive” and the inhibition [6] was “Active”. The inhibition [7] was “inactive”, the Activity [8] was “inactive” and the Activity [9] was “inactive”. The Activity [10] was “inactive”, the inhibition at 10 µM [11] was 92% and the Activity [12] was 100%. The inhibition at 10 µM [13] was 57%, the Activity [14] was 96% and the pEC50 [15] was 5.13.

In the case of `COc1c(C)c2c(c(O)c1C/C=C(\C)CCC(=O)O)C(=O)OC2` [MYCOPHENOLIC ACID], the Activity [16] was 68%.

In the case of `Cc1cn([C@H]2C[C@H](N3C(=O)CSC3c3ccc4[nH]ccc4c3)[C@@H](CO[Si](C)(C)C(C)(C)C)O2)c(=O)[nH]c1=O` (mixture of isomers), the CC50 [1] was 15 µM, the Activity [5] was “inactive” and the inhibition [6] was “Active”. The inhibition [7] was “inactive”, the Activity [8] was “inactive” and the Activity [9] was “inactive”. The Activity [10] was “inactive”, the inhibition at 10 µM [11] was 92% and the Activity [12] was 99%. It also gave an inhibition at 10 µM [13] of 49%, an Activity [14] of 99% and a pEC50 [15] of 5.47.

With `Cc1cn([C@H]2C[C@H](NC(=O)c3cccc4ccccc34)[C@@H](CO[Si](C)(C)C(C)(C)C)O2)c(=O)[nH]c1=O` the CC50 [1] was > 200 µM, the Activity [5] was “inactive” and the inhibition [6] was “Active”. The inhibition [7] was “inactive”, the Activity [8] was “inactive” and the Activity [9] was “inactive”. For the same compound, the Activity [10] was “inactive”, the inhibition at 10 µM [11] was 37% and the Activity [12] was 94%. It also gave an inhibition at 10 µM [13] of 11%, an Activity [14] of 99% and a pEC50 [15] of 4.48.

In the case of `Cc1cn([C@H]2C[C@H](n3nncc3C3CCCCC3)[C@@H](CO[Si](C)(C)C(C)(C)C)O2)c(=O)[nH]c1=O`, the CC50 [1] was 24 µM, the pEC50 [2] was 5.12 and the CC50 [3] was 22 µM. The Activity [5] was “inactive”, the inhibition [6] was “Active” and the inhibition [7] was “inactive”. For the same compound, the Activity [8] was “inactive”, the Activity [9] was “inactive” and the Activity [10] was “inactive”. It also gave an inhibition at 10 µM [11] of 85%, an Activity [12] of 100% and an inhibition at 10 µM [13] of 75%. The Activity [14] was 93% and the pEC50 [15] was 5.15.

With `Cc1cn([C@H]2C[C@H](n3nncc3-c3ccccc3)[C@@H](CO[Si](C)(C)C(C)(C)C)O2)c(=O)[nH]c1=O` the CC50 [1] was 32 µM, the pEC50 [2] was 4.85 and the CC50 [3] was 31 µM. For the same compound, the Activity [5] was “inactive”, the inhibition [6] was “Active” and the inhibition [7] was “inactive”. For the same compound, the Activity [8] was “inactive”, the Activity [9] was “inactive” and the Activity [10] was “inactive”. It also gave an inhibition at 10 µM [11] of 93%, an Activity [12] of 99% and an inhibition at 10 µM [13] of 51%. For the same compound, the Activity [14] was 93% and the pEC50 [15] was 5.08.

`Cc1cn([C@H]2C[C@H](NC(=O)CCCCc3ccc(F)cc3)[C@@H](CO[Si](C)(C)C(C)(C)C)O2)c(=O)[nH]c1=O` gave a CC50 [1] of 23 µM, a pEC50 [2] of 5.02 and a CC50 [3] of 22 µM. For the same compound, the Activity [4] was 67%, the inhibition [6] was “Active” and the pEC50 [15] was 4.82.

Compound `Cc1cn([C@H]2C[C@H](NS(=O)(=O)c3ccc4ccccc4c3)[C@@H](CO[Si](C)(C)C(C)(C)C)O2)c(=O)[nH]c1=O` has a CC50 [1] of 12 µM, a pEC50 [2] of 5.13 and a CC50 [3] of 14 µM. For the same compound, the inhibition [6] was “Active” and the pEC50 [15] was 5.08.

For `Cc1cn([C@H]2C[C@H](N3C(=O)CSC3c3c4ccccc4cc4ccccc34)[C@@H](CO[Si](C)(C)C(C)(C)C)O2)c(=O)[nH]c1=O` (mixture of isomers), the CC50 [1] was 27 µM, the Activity [5] was “inactive” and the inhibition [6] was “Active”. For the same compound, the inhibition [7] was “inactive”, the Activity [8] was “inactive” and the Activity [9] was “inactive”. The Activity [10] was “inactive”, the inhibition at 10 µM [11] was 85% and the Activity [12] was 90%. For the same compound, the inhibition at 10 µM [13] was 46%, the Activity [14] was 97% and the pEC50 [15] was 5.05.

In the case of `Cc1cn([C@H]2C[C@H](NC(=O)Nc3cccc4ccccc34)[C@@H](CO[Si](C)(C)C(C)(C)C)O2)c(=O)[nH]c1=O`, the pEC50 [2] was 4.96, the CC50 [3] was 23 µM and the inhibition [6] was “Active”.

With `COc1ccc2cc(-c3cnnn3[C@H]3C[C@H](n4cc(C)c(=O)[nH]c4=O)O[C@@H]3CO[Si](C)(C)C(C)(C)C)ccc2c1` the CC50 [1] was 13 µM, the pEC50 [2] was 5.14 and the CC50 [3] was 7.9 µM. For the same compound, the Activity [5] was “inactive”, the inhibition [6] was “Active” and the inhibition [7] was “inactive”. The Activity [8] was “inactive”, the Activity [9] was “inactive” and the Activity [10] was “inactive”. The inhibition at 10 µM [11] was 97%, the Activity [12] was 100% and the inhibition at 10 µM [13] was 85%. The Activity [14] was 86% and the pEC50 [15] was 5.54.

— ChEMBL document CHEMBL3576816, “5'-Silylated 3'-1,2,3-triazolyl Thymidine Analogues as Inhibitors of West Nile Virus and Dengue Virus” (J Med Chem, 2015)
